Results collected from several papers.
Lines come from different studies, so protocols differ.
CYP2D6: Cytochrome P450 2D6 (CYP2D6, Homo sapiens, UniProt P10635)

Cc1ccc(C(CS(=O)(=O)c2ccccc2)=NNC2=NC(=O)C(=NNc3ccc([N+](=O)[O-])cc3)S2)cc1 — viability (WM 266-4; cell growth or viability, MTT; 1.6 µg, 48 h): 50.5%
CC(C)(O)c1coc(S(=O)(=O)NC(=O)Nc2c3c(cc4c2CCC4)CCC3)c1 — viability (J774.A1; cell growth or viability, MTT; 10 µM, 4 h): 94.9%
C#C[C@]1(CO)O[C@@H](n2cnc3c(N)nc(F)nc32)C[C@@H]1O — CC50 (Ca-Ski; cell growth or viability, MTT; 24 h): > 50 µg/mL
COCCc1ccc(OCC(O)CNC(C)C)cc1 (stereo not shown) — AUC(0-t) (CYP2D6; human, plasma; oral, 100 mg, single dose, healthy volunteers): 758 ng·h/mL
COC(=O)C1CCN(C(=O)c2cccc(NCc3cnc4nc(N)nc(N)c4n3)c2)CC1 — inhibition (CYP2D6; enzyme activity, inhibitor, luciferase; 10 µM): -11.1%
CC(C)(C)c1nc(-c2cccc(NS(=O)(=O)c3c(F)cccc3F)c2F)c(-c2ccnc(N)n2)s1 — viability (WM 266-4; cell growth or viability, MTT; 1.6 µg, 48 h): 64.6%
COC(=O)C1CCN(C(=O)c2ccc(N(CCCO)Cc3cnc4nc(N)nc(N)c4n3)cc2)CC1 — inhibition (CYP2D6; enzyme activity, inhibitor, luciferase; 10 µM): -27.1%
NC(=S)NN=C(CS(=O)(=O)c1ccccc1)c1ccc(F)cc1 — viability (WM 266-4; cell growth or viability, MTT; 1.6 µg, 48 h): 48.6%
COc1cc2c3c(n(CCCN4CCOCC4)c(=O)c2cc1OC)-c1cc2c(cc1C3=O)OCO2 — half-life (female beagle dog, plasma; intravenous, 10 mg/m², infusion): 8 h
CC[C@@H]1CN(C(=O)NCC(F)(F)F)C[C@@H]1c1cnc2cnc3[nH]ccc3n12 — AUC(0-inf) (beagle dog, plasma; oral, 1 mg/kg, single dose): 582 ng·h/mL
CCn1c(=O)c(-c2cc(NC(=O)Nc3ccccc3)c(F)cc2Br)cc2cnc(NC)cc21 — AUC(0-inf) (beagle dog, plasma; oral, 5 mg/kg, single dose): 4030 ng·h/mL
Cc1ccc(C(CS(=O)(=O)c2ccccc2)=NNc2nc(-c3ccc(OCCCCOc4ccc(-c5csc(NN=C(CS(=O)(=O)c6ccccc6)c6ccc(C)cc6)n5)cc4)cc3)cs2)cc1 — viability (WM 266-4; cell growth or viability, MTT; 1.6 µg, 48 h): 64.3%
Cc1nc(-c2cnc(NC(C)C)n(C)c2=O)ccc1Oc1ccnc(-c2cnn(C)c2)c1 — AUC(0-t) (male beagle dog, plasma; oral, 3 mg/kg): 7030 ng·h/mL
